Source: ChEMBL document CHEMBL2407084, “Novel imino sugar α-glucosidase inhibitors as antiviral compounds” (Bioorg Med Chem, 2013)
The source made the active and inactive calls. No cut-off for these calls is given here.

What was measured:
[1] = system: Bovine viral diarrhea virus 1; experiment: Antiviral activity against Bovine viral diarrhea virus infected in MDBK cells assessed as reduction in viral infectivity at 50 uM treated for 24 hrs followed by compound washout followed by serially diluted compound treatment measured after 24 hrs by fluorescence microscopic analysis; type: functional, organism-based
How it was run: (§1)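 Supernatant from BVDV-infected MDBK cells (MOI 1, 24 h with compound) was clarified, and fivefold serial dilutions infected naive MDBK cells for 24 h. Cells were fixed in 4% paraformaldehyde, blocked in milk, permeabilised with Triton X-100, and probed with MAb103/105 against NS2/3 then FITC anti-mouse. DAPI counterstain. Foci counted by fluorescence microscopy to give FFU/ml relative to untreated control; three experiments, mean and SD.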

[2] = system: Bovine viral diarrhea virus 1; experiment: Antiviral activity against Bovine viral diarrhea virus infected in MDBK cells assessed as reduction in viral RNA level at 10 uM after 24 hrs by RT-PCR analysis; type: functional, organism-based
How it was run: (§2)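 MDBK cells (1.75 10^6/well) infected with BVDV at MOI 1, then incubated with imino sugar for 24 h. Medium was clarified by centrifugation and viral RNA purified, then DNase-treated. SYBR green real-time RT-PCR used primers amplifying a 334-bp NS2 segment, 35 cycles. Copies were calibrated against a standard curve of serially diluted BVDV stock.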

MDBK [3] = experiment: Inhibition of endoplasmic reticulum alpha-glucosidase 2 in MDBK cells assessed as accumulation of monoglucosylated Man5GlcNAc1 after 24 hrs by NP-HPLC analysis relative to Man4GlcNAc1 level; type: cell-based; settings: Bos taurus
How it was run: (§3)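 Uninfected MDBK cells (1 10^6/well) were grown with a range of imino sugar concentrations for 24 h at 37 °C. Free oligosaccharides were extracted, labelled with 2-anthranilic acid, and purified on amide and ConA-Sepharose columns. They were separated by NP-HPLC. Peak areas of tri-glucosylated (glucosidase I) or mono-glucosylated (glucosidase II) Man5GlcNAc1 were expressed relative to Man4GlcNAc1. Mean and SD.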

MDBK [4] = experiment: Inhibition of endoplasmic reticulum alpha-glucosidase 1 in MDBK cells assessed as accumulation of triglucosylated Man5GlcNAc1 after 24 hrs by NP-HPLC analysis; type: cell-based; settings: Bos taurus; how it was run: as §3
MDBK [5] = experiment: Inhibition of endoplasmic reticulum alpha-glucosidase 2 in MDBK cells assessed as accumulation of monoglucosylated Man5GlcNAc1 after 24 hrs by NP-HPLC analysis; type: cell-based; settings: Bos taurus; how it was run: as §3
MDBK [6] = experiment: Inhibition of endoplasmic reticulum alpha-glucosidase 1 in MDBK cells assessed as accumulation of triglucosylated Man5GlcNAc1 after 24 hrs by NP-HPLC analysis relative to Man4GlcNAc1 level; type: cell-based; settings: Bos taurus; how it was run: as §3
[7] = Cytotoxicity against MDBK cells after 72 hrs by MTS assay; type: cell-based, Bos taurus; settings: cattle
How it was run: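 MDBK cells (5 10^3/well) were plated for 24 h, then given fresh medium with a range of imino sugar concentrations for 72 h. MTS–phenazine methosulfate (20:1) was added for 1 h and absorbance read at 490 nm. Triplicates. CC50 is the concentration giving A490 at 50% of untreated controls.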

MDBK [8] = experiment: Inhibition of BVDV endoplasmic reticulum alpha-glucosidase 2 infected in MDBK cells assessed as increase in E2 protein glucosylation at 100 uM after 24 hrs by Western blotting analysis; type: cell-based; settings: Bovine viral diarrhea virus 1
[9] = system: Bovine viral diarrhea virus 1; experiment: Antiviral activity against Bovine viral diarrhea virus infected in MDBK cells assessed as reduction in viral infectivity at 10 uM treated for 24 hrs followed by compound washout followed by serially diluted compound treatment measured after 24 hrs by fluorescence microscopic analysis; type: functional, organism-based; how it was run: as §1
MDBK [10] = experiment: Inhibition of BVDV endoplasmic reticulum alpha-glucosidase 1 infected in MDBK cells assessed as increase in E2 protein glucosylation at 100 uM after 24 hrs by Western blotting analysis; type: cell-based; settings: Bovine viral diarrhea virus 1
[11] = system: Bovine viral diarrhea virus 1; experiment: Antiviral activity against Bovine viral diarrhea virus infected in MDBK cells assessed as reduction in viral RNA level at 50 uM after 24 hrs by RT-PCR analysis; type: functional, organism-based; how it was run: as §2

| SMILES | Activity [1] | Activity [2] | fold change (FC) (MDBK [3]) | INH (MDBK [4]) [µM] | Concentration giving inhibition (MDBK [5]) [µM] | fold change (FC) (MDBK [6]) | CC50 at 72 h [7] [µM] | activity call (active / not active) (MDBK [8]) | Activity [9] | glucosidase I inhibition (active/not active) (MDBK [10]) | inhibition (MDBK [4]) | inhibition (MDBK [5]) | Activity [11] |
| --- | --- | --- | --- | --- | --- | --- | --- | --- | --- | --- | --- | --- | --- |
| OC[C@@H]1[C@@H](O)[C@H](O)[C@@H](O)CN1Cc1cn(CC23CC4CC(CC(C4)C2)C3)nn1 | Active | inactive | 3 | 100 | 100 | 0.54 | > 250 |  |  |  |  |  |  |
| OC[C@@H]1[C@@H](O)[C@H](O)[C@@H](O)CN1CCCCn1cc(COCC23CC4CC(CC(C4)C2)C3)nn1 |  | Active | 6 | 100 | 100 | 1.52 | > 250 | inactive | Active | inactive |  |  |  |
| OC[C@@H]1[C@@H](O)[C@H](O)[C@@H](O)CN1CCCCCCn1cc(COCC23CC4CC(CC(C4)C2)C3)nn1 |  |  | 8.3 | 100 | 10 | 11.4 | 205 | Active | Active | Active |  |  |  |
| OC[C@@H]1[C@@H](O)[C@H](O)[C@@H](O)CN1CCCCCCCCCCn1cc(COCC23CC4CC(CC(C4)C2)C3)nn1 |  | Active | 5.8 | 10 | 5 | 0.26 | 29.2 | inactive | Active | inactive |  |  |  |
| OC[C@@H]1[C@@H](O)[C@H](O)[C@@H](O)CN1CCCCCCCCn1cc(COCC23CC4CC(CC(C4)C2)C3)nn1 |  | Active | 5.4 | 25 | 10 | 2 | 51.7 |  | Active |  |  |  |  |
| OC[C@@H]1[C@H](O)[C@H](O)[C@@H](O)CN1CCCCn1cc(COCC23CC4CC(CC(C4)C2)C3)nn1 | Active |  |  |  |  |  | > 250 | inactive | Active | inactive | inactive | inactive |  |
| OC[C@@H]1[C@@H](O)[C@H](O)[C@@H](O)CN1CCCCc1cn(CC23CC4CC(CC(C4)C2)C3)nn1 | Active | inactive | 5.2 | 100 | 50 | 1.44 | > 250 |  |  |  |  |  | Active |
| OC[C@@H]1[C@@H](O)[C@H](O)[C@@H](O)CN1CCc1cn(CC23CC4CC(CC(C4)C2)C3)nn1 | Active | inactive | 5.1 | 100 | 100 | 0.82 | > 250 |  |  |  |  |  | Active |
